Test results from ChEMBL document CHEMBL4414562, “Discovery of the First in Vivo Active Inhibitors of the Soluble Epoxide Hydrolase Phosphatase Domain” (J Med Chem, 2019).
The source made the active and inactive calls. The rule behind the calls is not given here.

Tests used:
[1] = Inhibition of hexa-His-tagged human soluble epoxide hydrolase N-terminal phosphatase domain expressed in Escherichia coli BL21(DE3) pre-incubated for 30 mins before FDP substrate addition by fluorescence based assay
[2] = biological target: T1, Prostaglandin G/H synthase 2 (Homo sapiens, UniProt P35354); assay: Inhibition of COX2 in LPS-stimulated human monocytes assessed as reduction in PGE2 production by LC-tandem MIS analysis; type: cell-based
T1 sequence (P35354 whole entry): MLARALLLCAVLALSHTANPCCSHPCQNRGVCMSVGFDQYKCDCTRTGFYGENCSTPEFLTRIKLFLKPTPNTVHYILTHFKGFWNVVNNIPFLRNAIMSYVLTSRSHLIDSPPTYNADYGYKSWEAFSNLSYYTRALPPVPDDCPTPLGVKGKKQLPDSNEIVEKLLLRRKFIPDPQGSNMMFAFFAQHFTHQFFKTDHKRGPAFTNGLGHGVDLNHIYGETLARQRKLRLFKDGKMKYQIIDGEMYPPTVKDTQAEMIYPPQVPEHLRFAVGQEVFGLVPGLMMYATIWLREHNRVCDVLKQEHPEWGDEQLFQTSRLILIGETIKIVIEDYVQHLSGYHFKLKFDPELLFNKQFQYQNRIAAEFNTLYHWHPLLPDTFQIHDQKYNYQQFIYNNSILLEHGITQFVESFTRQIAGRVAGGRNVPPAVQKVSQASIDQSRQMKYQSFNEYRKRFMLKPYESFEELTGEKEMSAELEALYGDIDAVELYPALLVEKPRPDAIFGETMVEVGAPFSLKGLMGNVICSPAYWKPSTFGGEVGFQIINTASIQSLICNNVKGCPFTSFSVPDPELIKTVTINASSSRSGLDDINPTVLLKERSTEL
Method in brief: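 Human monocytes resuspended in HBSS and pretreated with increasing compound concentrations before LPS challenge. PGE2 quantified by LC−MS/MS using PGE2-d4 isotope-dilution internal standard.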

[3] = biological target: T2, Peroxisome proliferator-activated receptor alpha (Homo sapiens) (UniProt Q07869); assay: Activation of Gal4-fused human PPARalpha LBD transfected in HEK293T cells at 10 uM after 12 to 14 hrs by luciferase reporter gene assay; type: cell-based
T2 sequence (whole entry): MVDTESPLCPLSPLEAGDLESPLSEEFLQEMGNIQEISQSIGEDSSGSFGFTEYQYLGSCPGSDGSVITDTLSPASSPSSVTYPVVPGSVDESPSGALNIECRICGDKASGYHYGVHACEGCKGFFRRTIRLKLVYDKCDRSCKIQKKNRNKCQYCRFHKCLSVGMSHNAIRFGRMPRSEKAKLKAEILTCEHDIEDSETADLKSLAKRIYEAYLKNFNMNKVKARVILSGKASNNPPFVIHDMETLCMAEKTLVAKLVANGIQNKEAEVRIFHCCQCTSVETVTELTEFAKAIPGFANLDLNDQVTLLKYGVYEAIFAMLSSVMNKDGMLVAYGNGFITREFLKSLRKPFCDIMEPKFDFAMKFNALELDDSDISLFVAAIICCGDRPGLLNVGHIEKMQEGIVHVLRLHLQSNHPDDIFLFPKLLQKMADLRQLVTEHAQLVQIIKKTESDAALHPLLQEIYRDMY
Method in brief: (§1)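 Gal4–human nuclear receptor LBD fusion (pFA-CMV-hNR-LBD) co-transfected with pFR-Luc and pRL-SV40 (Lipofectamine LTX) into HEK293T cells seeded the day before. 5 h post-transfection, compound added in Opti-MEM with 0.1% DMSO and incubated 12−14 h. Dual-Glo firefly/Renilla luciferase read. Activation expressed relative to reference agonist at 1 μM. Triplicates, ≥3 independent experiments.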

[4] = biological target: T3, Peroxisome proliferator-activated receptor gamma (Homo sapiens) (UniProt P37231); assay: Activation of Gal4-fused human PPARgamma LBD transfected in HEK293T cells at 10 uM after 12 to 14 hrs by luciferase reporter gene assay; type: cell-based; method in brief: as §1
T3 sequence (whole entry): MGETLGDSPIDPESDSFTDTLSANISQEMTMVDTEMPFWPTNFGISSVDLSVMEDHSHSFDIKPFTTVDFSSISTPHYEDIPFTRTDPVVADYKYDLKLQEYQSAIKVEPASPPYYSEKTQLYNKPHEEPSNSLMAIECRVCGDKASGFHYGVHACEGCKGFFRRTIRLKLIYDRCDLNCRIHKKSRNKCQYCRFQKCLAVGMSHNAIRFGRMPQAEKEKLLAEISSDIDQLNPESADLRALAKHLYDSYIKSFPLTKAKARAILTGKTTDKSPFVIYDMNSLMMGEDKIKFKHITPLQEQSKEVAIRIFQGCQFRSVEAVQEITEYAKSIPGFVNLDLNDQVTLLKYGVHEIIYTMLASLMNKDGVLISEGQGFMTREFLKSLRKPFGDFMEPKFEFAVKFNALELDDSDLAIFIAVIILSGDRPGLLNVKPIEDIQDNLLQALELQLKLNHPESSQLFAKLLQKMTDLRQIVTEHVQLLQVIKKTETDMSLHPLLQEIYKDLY

[5] = biological target: T4, Oxysterols receptor LXR-alpha (Homo sapiens) (UniProt Q13133); assay: Activation of Gal4-fused human LXRalpha LBD transfected in HEK293T cells at 10 uM after 12 to 14 hrs by luciferase reporter gene assay; type: cell-based; method in brief: as §1
T4 sequence (whole entry): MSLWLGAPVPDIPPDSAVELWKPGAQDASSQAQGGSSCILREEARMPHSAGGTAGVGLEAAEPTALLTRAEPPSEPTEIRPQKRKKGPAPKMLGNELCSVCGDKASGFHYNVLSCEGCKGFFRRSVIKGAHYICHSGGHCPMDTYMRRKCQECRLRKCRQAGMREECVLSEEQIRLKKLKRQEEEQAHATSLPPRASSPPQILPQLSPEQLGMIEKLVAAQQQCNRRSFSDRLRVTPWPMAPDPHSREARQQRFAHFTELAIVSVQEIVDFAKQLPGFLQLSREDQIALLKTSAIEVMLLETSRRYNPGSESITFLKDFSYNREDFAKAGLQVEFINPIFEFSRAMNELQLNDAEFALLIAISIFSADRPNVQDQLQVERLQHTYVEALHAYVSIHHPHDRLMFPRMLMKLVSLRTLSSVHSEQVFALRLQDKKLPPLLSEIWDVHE

SMILES	IC50 [1]	IC50 [2]	Activity [3]	Activity [4]	Activity [5]
O=C(O)CCc1nc(-c2ccccc2)c(-c2ccccc2)o1 [OXAPROZIN]	5000 nM	110 nM	inactive	inactive	inactive
O=C(O)CCCc1nc(-c2ccc(Cl)c(Cl)c2)c(-c2ccccc2)o1	58 nM	420 nM	inactive	29%	inactive
